Screening data deposited in PubChem by several laboratories.
ERa SRC1 inh: ERα–SRC-1 coactivator interaction inhibitors, primary screen, biochemical, TR-FRET, ERα LBD, estradiol-bound; Estrogen receptor (Homo sapiens), P03372; TR-FRET ER-alpha LBD / SRC-1 peptide; inhibition, % at 25.6 µM; 86,000 tested, 1.7% active; AID 629, 2007; in the data active = inhibition above about 50%;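 also: 0% = receptor plus peptide control and 100% = peptide only without receptor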
ERb coact inh: inhibitors of ERβ-SRC1 coactivator interaction, primary screen, biochemical, TR-FRET, ERβ LBD, SRC-1 peptide | Estrogen receptor beta (Homo sapiens), Q92731 | TR-FRET ER-beta LBD / SRC1-Cy5 peptide binding; receptor agonist-loaded with 1 µM estradiol | inhibition, % at 25.6 µM | 86,000 tested, 1.3% active;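 active = compounds whose percent inhibition of the receptor-coactivator binding signal exceeds about 50% in the single-dose screen, limit read from the data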;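 also: 0% = receptor plus peptide wells without compound and 100% = peptide-only wells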
PTK2B oligo ant: antagonists of Pyk2 self-association, primary screen, Q293 cells, FERM NanoBiT luminescence, HTS | 99,000 tested, 0.83% active | AID 1347419, 2020 | Protein-tyrosine kinase 2-beta (Homo sapiens), Q14289 | stronger effect = lower value | z-score (the deposit names both 25 µM and 10 µM);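 active = Z-score of -3 or lower, scaled per plate to the spread of control and sample wells; inactive = z-score above -3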;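 also: negative z-score means lost luminescence so less FERM oligomerization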
SF-1 act: activators of human SF-1, primary screen, cell-based, CHO-K1, Gal4-SF-1 LBD, luciferase luminescence | Steroidogenic factor 1 (Homo sapiens), Q13285 | CHO-K1 Gal4-SF-1 LBD luciferase reporter; % increase over DMSO SF-1-specific signal | activation, % at 10 µM | 65,000 tested, 1.9% active;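 active = activation above the mean activation of all tested compounds plus 3 SD, cut at about 50% in these data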
Target sequence (Q13285 whole entry, looked up, the tested form may be a part): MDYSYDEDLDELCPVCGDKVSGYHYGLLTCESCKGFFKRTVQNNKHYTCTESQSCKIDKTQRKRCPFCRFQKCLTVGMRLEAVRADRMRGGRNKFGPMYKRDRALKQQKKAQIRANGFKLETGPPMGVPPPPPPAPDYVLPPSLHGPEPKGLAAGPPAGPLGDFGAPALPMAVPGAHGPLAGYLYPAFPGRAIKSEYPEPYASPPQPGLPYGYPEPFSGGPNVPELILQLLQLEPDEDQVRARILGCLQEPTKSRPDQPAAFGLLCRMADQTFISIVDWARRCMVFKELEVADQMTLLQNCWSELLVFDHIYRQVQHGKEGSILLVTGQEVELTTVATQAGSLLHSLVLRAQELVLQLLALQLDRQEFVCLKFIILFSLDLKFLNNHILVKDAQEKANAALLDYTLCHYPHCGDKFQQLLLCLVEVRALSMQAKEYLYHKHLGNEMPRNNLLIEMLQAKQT
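Assay system: CHO-K1 cells co-transfected with Gal4 DBD–human SF-1 LBD, 5xGal4 luciferase reporter / Input: 4,000 cells per well / Incubation: 20 h compound exposure at 37 °C after 1 h cell settling / Detection: SteadyLite luciferase luminescence / Control set: DMSO negative control and −SF1 background wells / Replication: one test per compound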
RORA act: activators of orphan receptor RORA, primary screen, cell-based, luminescence | Nuclear receptor ROR-alpha (Homo sapiens), P35398 | CHO-K1 Gal4-RORA LBD luciferase reporter; percent increase over mock-subtracted basal signal | activation, % at 10 µM | 65,000 tested, 1.5% active | AID 560, 2006;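 active = activation above the mean of all tested compounds plus 3 SD, cut at about 49% in these data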;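 also: 0% = DMSO-treated RORA cells and 100% = added signal equal to DMSO minus mock-transfected cells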
ERa SRC1 pot: enhancers of ERα–SRC-1 coactivator binding, primary screen, biochemical, TR-FRET, ERα LBD, low estradiol | Estrogen receptor (Homo sapiens), P03372 | TR-FRET ERalpha-LBD/SRC-Cy5 coactivator binding, 2 h; 100 = basal binding, no effect | coactivator binding (% of control), % at 25.6 µM | 86,000 tested, 1.3% active | AID 639, 2007; in the data active = activity above about 200%;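 also: binding measured in presence of low estradiol as agonist stimulus; 0% = peptide alone without receptor and 100% = receptor with peptide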
* marks the source's active call; other numbers are inactive results; . = no result shown; [ ] = remark or other dose. Hits are enriched below; roughly 4.8% of the tested compounds scored in any of these assays.

SMILES	ERa SRC1 inh	ERb coact inh	PTK2B oligo ant	SF-1 act	RORA act	ERa SRC1 pot
CC1CN(S(=O)(=O)c2ccccc2)CC(C)O1 (configuration not stated)	-1	-6	-0.34	-6	-3	102
CCOC(=O)N1CCC(N2Cc3cccc(C(=O)N4CCN(C5CCCCC5)CC4)c3C2=O)CC1	-6	-2	.	6	-17	121
C/C(=N\O)c1ccccc1C(=O)O	-5	-3	-3.3*	-5	14	116
CCC(=O)Nc1nonc1-c1nc2ccccc2n1Cc1cccc2ccccc12	19	21	-0.64	.	.	204*[fluorescence artefact?]
COc1cc(NS(=O)(=O)c2ccc3c(c2)n(C)c(=O)n3C)cc(OC)c1	0	-10	-0.27	.	.	90
CCOc1cc(/C=C2\CCC/C(=C\c3cc(Cl)c(O)c(OCC)c3)C2=O)cc(Cl)c1O	.	.	-3.6*	.	.	.
Cn1ncc2c1ncn1nc(CCc3ccccc3)nc21	-11	-17	0.8	50*	44	101
CCSc1ncnc2c1oc1ccccc12	-3	-3	-0.19	-7	28	106
O=C(Nc1ccc(Cl)c(C(F)(F)F)c1)NC1CC2CCCC(C1)N2C1CC1 (configuration not stated)	5	6	0.61	.	.	85
COc1ccc(CC(=O)O/N=C(\N)Cc2cccc3ccccc23)cc1OC	.	.	-1.1	.	.	.
O=C1OC(c2ccccc2)=N/C1=C\N1CCCCC1	-39	0	1.1	.	.	92
COc1cc(C(=O)Nc2ccc(N(C)C)cc2)cc(OC)c1OC	5	21	-0.57	62*	84*	108
Cc1cc(C)n2nc(Nc3ccccc3)cc2n1	-2	-2	0.33	62*	23	103
CN1CCN(C(=O)c2cccc(COc3cc(Cl)ccc3Cl)c2)CC1	.	.	-0.89	69*	46	.
O=C(CSc1nnc2scc(-c3ccccc3)n12)NCC1CCCO1 (configuration not stated)	22	2	0.05	-12	-10	107
CC(C)CC(c1nnnn1Cc1cccs1)N1CCN(c2nc3ccccc3s2)CC1 (configuration not stated)	7	-3	-3.6*	.	.	113
CCn1c(SCc2nc3ccccc3s2)nc2cc(S(=O)(=O)N3CCOCC3)ccc21	12	7	.	63*	29	170
CSc1nnc(NC(=O)c2cc3ccccc3oc2=O)s1	36	6	.	5	3	89
Nc1c(C(=O)NC2CCCCC2)nsc1C(=O)OCC(=O)NC1CCCCC1	-1	-2	0.41	0	-6	110
Cc1cccc2c(=O)c(C(=O)NCCCN3CCOCC3)c[nH]c12	-24	-34	0.39	.	.	109
O=C(N/C=N/OCc1ccc(Cl)cc1Cl)NOCc1ncc(C(F)(F)F)cc1Cl	2	-1	-0.02	.	.	63
O=C(Nc1ccc2oc(-c3cccnc3)nc2c1)c1ccc(Br)o1	69*[fluorescence artefact?]	38	0.9	.	.	206*[fluorescence artefact?]
CCN(CC)S(=O)(=O)c1cc(C(=O)Nc2ccc(Cl)cn2)ccc1C	2	3	-1.8	61*	47	130
Cc1ccc(C=Nc2ccc(N(C)C)cc2)o1	25	89*[fluorescence artefact?]	-0.32	33	28	114
CCCCCc1nnc(NC(=O)Cc2cccs2)s1	94*[fluorescence artefact?]	82*	0.22	-1	-8	20
SMILES	ERa SRC1 inh	ERb coact inh	PTK2B oligo ant	SF-1 act	RORA act	ERa SRC1 pot
Cc1cc(C)c(NC(=O)Cn2cc3c(n2)CCCC3)c(C)c1	99*[fluorescence artefact?]	-10	.	11	-20	115
CCCSc1nc(C)c(-c2csc(C(C#N)=C3CCCC3)n2)cc1C#N	69*	49	-0.36	5	-9	78
c1ccc2nc3c(nc2c1)[nH]c1ccccc13	6	3	0.84	81*	50*	100
O=C(CSc1ncnc2c1oc1ccccc12)NCC1CCCO1 (configuration not stated)	-14	-29	-0.32	23	-14	109
Cc1ccc(-c2nnc(Nc3ccccc3)c3ccccc23)cc1S(=O)(=O)NCC1CCCO1 (configuration not stated)	.	.	-1.7	.	.	.
c1ccc(Cc2nc(-c3ccccn3)no2)cc1	-7	2	-0.7	23	61*	102
CC(CC(=O)NC1CCCC1)c1ccccc1 (configuration not stated)	0	-4	0.17	.	.	119
CCOC(=O)c1cnc2ccc(C)cc2c1Sc1ccccc1C(=O)OC	.	.	-4.3*	.	.	.
COc1ccc2c(=O)c(-c3nc(C)cs3)coc2c1	-17	-16	-0.03	-20	-33	102
O=C(Nc1nnc(-c2ccc3c(c2)OCCO3)o1)c1ccc(Cc2ccccc2)cc1	45	65*[fluorescence artefact?]	.	12	13	351*[fluorescence artefact?]
CCn1c(NCc2cccs2)nc2ccccc21	67*[fluorescence artefact?]	-11	0.54	15	4	96
CCc1ccc(-c2csc3ncn(CC(=O)N4CCOCC4)c(=O)c23)cc1	-9	-16	0.53	.	.	97
O=C(Nc1cccc2cccc(NC(=O)c3ccco3)c12)c1ccco1	22	52*	0.03	-13	-29	62
O=C(Nc1ccc2c(c1)N(Cc1ccccc1)C(=O)c1ccccc1S2)NC1CC1	6	11	-3.1*	.	.	166
CCCNC(=O)c1ccc(-c2nc3ccccc3s2)s1	54*	62*	-0.54	.	.	73
CCOC(=O)CSc1nc(N)c(C#N)c(-c2ccc(OC)cc2)c1C#N	14	35	-1.6	-1	-5	258*[fluorescence artefact?]
Cc1cc(C)n2nc(C(=O)NCc3ccccc3)cc2n1	-1	1	-0.43	7	23	99
COc1ccc(-c2cc3nc(C)cc(N4CC(C)CC(C)C4)n3n2)cc1 (configuration not stated)	-29	-20	-1.5	.	.	89
Cc1ccccc1Oc1ccc(S(=O)(=O)NCCC(=O)O)cc1	9	11	-3.5*	-8	-12	115
Cc1ccc(S(=O)(=O)c2c(N)n(/N=C/c3ccco3)c3nc4ccccc4nc23)cc1	0	24	-1.7	-28	-8	112
O=C(CCSc1ccccc1)N1CCOCC1	-5	2	0.45	52*	32	109
COc1ccc(OCc2ccc(C(=O)O)cc2)cc1	4	6	0.84	64*	17	94
CC(C)CCSc1nc(N)c(C#N)cc1C#N	40	25	-1.2	4	10	391*[fluorescence artefact?]
